Compounds with a hit are over-represented: about 3.3% of the library has one in this group of screens.
UHRF1 MBD2 ctr: UHRF1 methylated DNA binding inhibitors, primary screen, counter-screen for MBD2 inhibitor project, biochemical, TR-FRET, human UHRF1, single concentration | E3 ubiquitin-protein ligase UHRF1 (Homo sapiens), Q96T88 | UHRF1 binding to methylated oligo | inhibition, % at 4.4 µM | 370,000 compounds, 0.75% hits; in the data active = inhibition above about 21%;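 note: UHRF1 SRA domain binding a hemimethylated CpG hairpin DNA probe; 0% = median of test compound wells and 100% = reference inhibitor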
SIAE inh: human SIAE inhibitors, primary screen, biochemical, fluorescence polarization, FP-Rh probe, 1536-well HTS; Sialate O-acetylesterase (Homo sapiens), Q9HAT2; SIAE FP-Rh probe binding; inhibition, % at 9.66 µM; 370,000 compounds, 0.69% hits;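 active = inhibition above a cutoff: mean of compounds within the control limits plus 3 SD of those, cut at about 17% in these data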;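 note: 0% = plate median of compound wells and 100% = probe without SIAE protein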
LEDGF integ inh: blockers of LEDGF/p75-dependent integrase strand transfer – biochemical, TR-FRET, high throughput, primary screen | HIV-1 integrase (with human LEDGF/p75) | TR-FRET IN-LEDGF/p75 DNA integration, Eu/Cy5 | inhibition, % at 3.7 µM | 370,000 compounds, 0.64% hits;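 active = inhibition above the screen-wide mean plus 3 SD, cut at about 13% in these data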;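 note: signal is the Cy5 over europium emission ratio at 671 and 618 nm; 0% = plate median of compound wells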
TDP2 inh: human TDP2 enzyme inhibitors, primary screen, biochemical, epi absorbance, recombinant enzyme | T5PNP hydrolysis, p-nitrophenol absorbance 415 nm | inhibition, % at 12.8 µM | 370,000 compounds, 0.34% hits | Tyrosyl-DNA phosphodiesterase 2 (Homo sapiens), O95551;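 active = inhibition above the mean of all tested compounds plus 3 SD, set per campaign, cut at about 25% in these data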;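 note: 0% = DMSO with enzyme and 100% = buffer with substrate but no TDP2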
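Test system: Human TDP2 enzyme | Reagent: 5 mM T5PNP | Compound dosing: 12.8 µM single point, 1% DMSO | Incubation: Enzyme reaction with compound for 2 h at 37 °C | Technique: p-Nitrophenol epi absorbance | Read-out: % inhibition relative to enzyme-containing and enzyme-free wells | Benchmarks: High control without enzyme, low control DMSO plus TDP2 | Replicates: Singlicate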
MBD2 DNA inh: inhibitors of MBD2 binding to methylated DNA, primary screen, biochemical, TR-FRET, DNA-binding domain, human | Methyl-CpG-binding domain protein 2 (Homo sapiens), Q9UBB5 | MBD2 binding to methylated oligonucleotide | inhibition, % at 4.4 µM | 370,000 compounds, 0.31% hits; in the data active = inhibition above about 13%
PRMT1 FP inh: PRMT1 methyltransferase inhibitors, primary screen, biochemical, fluorescence polarization. AID 652257, 2013. Protein arginine N-methyltransferase 1 (Homo sapiens), Q99873. 370,000 compounds, 1.3% hits. inhibition, % at 2.79 µM. recombinant PRMT1, activity-based probe fluorescence polarization;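 active = inhibition above about 21% made by adding two undisclosed values, limit read from the data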
Target sequence (Q99873 whole entry, looked up): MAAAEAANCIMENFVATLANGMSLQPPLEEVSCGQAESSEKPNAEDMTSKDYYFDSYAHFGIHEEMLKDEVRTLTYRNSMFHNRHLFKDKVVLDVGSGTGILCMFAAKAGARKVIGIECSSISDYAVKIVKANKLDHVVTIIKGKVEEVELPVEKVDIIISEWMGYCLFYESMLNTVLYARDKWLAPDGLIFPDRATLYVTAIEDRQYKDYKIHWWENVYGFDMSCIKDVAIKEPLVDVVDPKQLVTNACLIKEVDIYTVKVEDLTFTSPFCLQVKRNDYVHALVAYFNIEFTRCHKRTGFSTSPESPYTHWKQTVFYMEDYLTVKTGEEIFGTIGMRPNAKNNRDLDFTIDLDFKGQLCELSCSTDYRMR
Starred values were filed as active, the others as inactive.

SMILES	UHRF1 MBD2 ctr	SIAE inh	LEDGF integ inh	TDP2 inh	MBD2 DNA inh	PRMT1 FP inh
CCN(CC(=O)Nc1c(F)cccc1F)C(=O)c1ccc2ccccc2n1	4	-5	-4	7	-1	1
Cc1ccc(C2C3CN(C(C)C)CC=C3C(C#N)=C(N)C2(C#N)C#N)cc1 (stereo not given)	-5	1	4	7	-4	40*
CC(=O)CC[C@H]1CC[C@]2(CCCN(S(C)(=O)=O)C2)O1	0	0	-1	5	9	0
COc1ccc(/C=C/C(=O)NCCCc2ccccc2)cc1	2	-10	0	9	3	0
COC(=O)C[C@H]1CC[C@H]2[C@@H](COc3ccc(NC(=O)Nc4ccccc4)cc3C(=O)N2C)O1	1	0	-1	-3	-5	1
CCOC(=O)[C@H]1[C@H]2COc3ccccc3[C@@H]2N2C(=O)c3ccc(C)cc3NC(=O)[C@@]12C	-2	-1	-2	-4	-3	-1
O=C(CSc1nnc(-c2ccncc2)n1Cc1ccco1)Nc1nccs1	1	2	6	-4	4	3
COc1ccc(S[C@]2(C(=O)N3CCOCC3)CC(=O)N(c3ccc(C#N)cc3)[C@@H]2c2ccc(OC)cc2)cc1	1	-1	-3	0	1	5
CN(c1ncc(C(F)(F)F)cc1Cl)N1C(=O)c2cccc([N+](=O)[O-])c2C1=O	23*	2	4	-14	1	-3
COC(=O)[C@@H](N[C@H](/C=C/c1ccccc1)[C@@H](O)Cc1ccccc1)C(C)C	1	-3	2	-11	-1	-5
CCCS(=O)(=O)N1CCN(Cc2ccco2)CC1	25*	3	3	9	-2	1
Cc1ccc2nc(N3C(=O)C(O)=C(C(=O)c4ccco4)C3c3ccc(C)o3)sc2c1 (stereo not given)	-2	-10	3	15	-1	14
O=C(CCc1nc(-c2ccccc2F)no1)NCCc1cccc(F)c1	2	-2	-4	1	2	7
COc1ccc(S[C@]2(C(=O)N3CCOCC3)CC(=O)N(S(=O)(=O)c3ccc(F)cc3)[C@@H]2c2ccc(OC)cc2)cc1	1	-5	0	3	6	14
CN1/C(=C\C(=O)c2cccs2)C(C)(C)c2ccccc21	3	7	0	-9	0	0
COC(=O)c1ccc2nc(C(C)(C)C)c(Cc3ccc(OC)cc3C)n2c1	22*	-2	-1	7	9	0
CC(NCC(O)c1ccc([N+](=O)[O-])cc1)C12CC3CC(CC(C3)C1)C2 (stereo not given)	22*	1	4	5	-4	3
O=C(CSCc1ccc(Cl)cc1)NCCSCc1ccco1	2	-2	5	-11	8	23*
COc1ccc(C(C)(O)c2nc(-c3ccccc3)cs2)cc1 (stereo not given)	-3	2	-5	2	-2	3
C[C@H](CO)N1C[C@H](C)[C@@H](CN(C)C(=O)Nc2ccc(F)cc2)OCc2cn(nn2)CCCC1=O	-1	-1	-1	4	2	3
CCC[C@H]1[C@@H](NC(=O)Nc2ccc3c(c2)OCO3)CC[C@@]23CCCN2C(=O)CCC[C@@H]13	-1	3	1	-5	-3	-2
CC(C)N(CC#CCC(O)(c1ccccc1)c1ccccc1)CCO	26*	1	5	-8	-2	-4
COC(=O)[C@]12C[C@H](CC(=O)N3CCC(c4ccccc4)CC3)C(=O)N(Cc3ccc(Cl)cc3Cl)C1=C[C@H](C(C)C)O[C@@H]2C1CC1	2	-2	-2	-1	3	3
CS(=O)(=O)c1ccc(C(=O)NNC(=O)c2cc(-c3ccccc3)n[nH]2)cc1	-1	4	0	11	-4	24*
CCCN(CCC)C(=O)c1ccc2c(c1)N(Cc1ccccc1)C(=O)CS2=O (stereo not given)	-1	5	0	-5	-2	24*
SMILES	UHRF1 MBD2 ctr	SIAE inh	LEDGF integ inh	TDP2 inh	MBD2 DNA inh	PRMT1 FP inh
CN(Cc1ccco1)c1ncnc2ccc(-c3ccoc3)cc12	22*	-7	20*	-4	13	9
O=C(CSc1nnc(COc2ccccc2)n1-c1ccc(Cl)cc1)Nc1ccccc1-c1ccccc1	2	-4	5	-6	0	-11
O=C1N(Cc2ccccc2)c2ccccc2C12CCCc1oc(CCc3ccccc3)nc12 (stereo not given)	0	-2	0	0	-3	-4
O=C1Nc2cc(Cl)ccc2Nc2cscc21	-7	11	2	11	-5	23*
CC(=O)c1cccc(S(=O)(=O)NC2CC2)c1	0	13	-1	-7	3	23*
O=C(CCCN1CC=C(n2c(=O)[nH]c3ccccc32)CC1)c1ccc(F)cc1	23*	-1	-2	-1	2	2
CC1(C)C2CCC1(C)C(NC(=O)/C=C/c1ccccc1)C2 (stereo not given)	25*	-3	-2	-4	-5	-1
COC(=O)c1cccc(Cn2ccc3ccc(-c4ccc5ccn(C(=O)C6CCC6)c5c4)cc32)c1	1	3	-1	-3	-7	1
CC1(c2nnnn2C2CCCCC2)CSCC(=O)N1CCc1ccc(O)cc1 (stereo not given)	0	5	0	3	2	-2
COc1ccccc1CNC(=O)COC(=O)c1cc(-c2ccco2)nc2ccccc12	31*	4	10	5	20*	14
S=c1[nH]nc(-c2ccc3ccccc3n2)n1-c1ccccc1	-1	2	-1	-8	7	23*
COc1ccc(S(=O)(=O)n2ccnc2)c2cccnc12	22*	-1	1	-7	-3	0
N#CC1(C#N)COC23CCCCC2C1(C#N)C(=N)O3 (stereo not given)	-3	11	2	7	0	22*
Cc1ccc2nc(-c3ccc(O)c(O)c3)cn2c1	1	12	23*	3	-2	2
COc1cccc(-c2nnc(SCC(=O)Nc3cccc4ccccc34)n2Cc2ccco2)c1	1	-6	-3	-6	3	17
Cc1cc(NS(=O)(=O)c2ccc(NC(=O)NC(C)(C(F)(F)F)C(F)(F)F)cc2)no1	21*	-8	-1	-10	9	6

Compound activity from PubChem.
